From ChEMBL document CHEMBL1157636, “Novel C-aryl glucoside SGLT2 inhibitors as potential antidiabetic agents: 1,3,4-Thiadiazolylmethylphenyl glucoside congeners” (Bioorg Med Chem, 2010)

How the values were obtained:
[1] = molecular target: T1, Sodium/glucose cotransporter 2 (Homo sapiens, UniProt P31639); experiment: Inhibition of human recombinant SGLT2 expressed in CHO cells by liquid scintillation counting; assay type: cell-based
T1 sequence (P31639 whole entry): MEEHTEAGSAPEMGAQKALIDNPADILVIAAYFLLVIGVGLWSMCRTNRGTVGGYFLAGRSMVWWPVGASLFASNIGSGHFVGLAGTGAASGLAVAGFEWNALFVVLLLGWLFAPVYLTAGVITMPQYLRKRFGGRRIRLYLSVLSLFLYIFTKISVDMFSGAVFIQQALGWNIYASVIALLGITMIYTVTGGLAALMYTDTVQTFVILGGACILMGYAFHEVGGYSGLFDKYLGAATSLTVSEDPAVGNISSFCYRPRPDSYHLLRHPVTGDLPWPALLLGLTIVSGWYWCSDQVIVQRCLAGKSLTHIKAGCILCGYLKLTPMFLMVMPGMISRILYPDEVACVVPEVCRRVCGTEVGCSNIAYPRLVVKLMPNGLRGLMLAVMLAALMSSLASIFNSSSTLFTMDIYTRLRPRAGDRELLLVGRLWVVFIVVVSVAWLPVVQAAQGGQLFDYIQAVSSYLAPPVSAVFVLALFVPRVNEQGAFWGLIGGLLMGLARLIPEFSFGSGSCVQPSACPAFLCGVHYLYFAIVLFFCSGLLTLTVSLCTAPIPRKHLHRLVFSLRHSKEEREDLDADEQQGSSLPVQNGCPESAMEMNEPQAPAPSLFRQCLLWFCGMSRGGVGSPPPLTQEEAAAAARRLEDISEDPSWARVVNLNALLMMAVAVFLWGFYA
Outline: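 hSGLT2 cloned from human kidney cDNA; stable clones selected by G418 resistance. Preincubated 10 min at 37 °C in sodium-free choline buffer pH 7.4. Then 2 h at 37 °C in Na⁺ uptake buffer with 1 mM unlabeled AMG plus ¹⁴C-AMG and inhibitor or DMSO. Washed, radioactivity counted; IC50 by nonlinear regression.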

[2] = Cmax in Sprague-Dawley rat at 5 mg/kg, po; assay type: ADME, organism-based; parameters: dose 5 mg/kg, route oral; settings: in vivo
Rattus norvegicus [3] = experiment: Effect on urinary glucose excretion in normal fasted Sprague-Dawley rat at 10 mg/kg, po subsequently co-treated with glucose measured up to 24 hrs relative to untreated control; assay type: ADME, organism-based, Urine; parameters: dose 10 mg/kg, route oral; settings: in vivo
Outline: (§1)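 Overnight-fasted male SD rats placed in metabolism cages for 24 h baseline urine, then randomized and given single oral drug or vehicle followed by oral 50% aqueous glucose (2 g/kg). Urine collected 24 h, re-fed 1 h after glucose challenge. Urine volume measured and glucose determined enzymatically. Values normalized per 200 g body weight; means ± S.E.M., ANOVA with Dunnett's test.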

Rattus norvegicus [4] = experiment: Effect on urine volume in normal fasted Sprague-Dawley rat at 10 mg/kg, po subsequently co-treated with glucose measured up to 24 hrs relative to untreated control; assay type: ADME, organism-based; parameters: dose 10 mg/kg, route oral; settings: in vivo; outline: as §1
Mus musculus = experiment: Antidiabetic activity in db/db mouse assessed as reduction in blood glucose level at 10 mg/kg, po after 4 hrs relative to untreated control; assay type: functional; parameters: scale not given: the % may be the effect or the level left
Outline: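 Diabetic db/db mice (n = 4 per group), randomized by weight and given single oral dose of vehicle or drug. Reduction versus vehicle controls at 4 h; means ± S.E.M., one-way ANOVA with Dunnett's test.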

[5] = Tmax in Sprague-Dawley rat at 5 mg/kg, po; assay type: ADME, organism-based; parameters: dose 5 mg/kg, route oral; settings: in vivo
[6] = Elimination half life in Sprague-Dawley rat at 5 mg/kg, po; assay type: ADME, organism-based; parameters: dose 5 mg/kg, route oral; settings: in vivo, read-out: beta t1/2 (converted)
[7] = Oral bioavailability in Sprague-Dawley rat at 5 mg/kg; assay type: ADME, organism-based; settings: in vivo
Rattus norvegicus [8] = experiment: Effect on urinary glucose excretion in normal fasted Sprague-Dawley rat at 10 mg/kg, po subsequently co-treated with glucose measured up to 24 hrs relative to untreated control; settings: in vivo

IC50 [1] [µM]	Compound	also measured
0.00625	COc1ccc(Cc2ccccc2O[C@@H]2O[C@H](CO)[C@@H](O)[C@H](O)[C@H]2O)cc1 [SERGLIFLOZIN A]	–
2.39	OC[C@H]1OC(c2ccc(Cl)c(Cc3nnc(Cc4ccc(Cl)cc4)s3)c2)[C@H](O)[C@@H](O)[C@@H]1O (some centres not stated)	–
6.91	CCCc1nnc(Cc2cccc([C@@H]3O[C@H](CO)[C@@H](O)[C@H](O)[C@H]3O)c2)s1	–
–	OC[C@H]1O[C@@H](c2ccc(Cl)c(Cc3nnc(-c4ccco4)s3)c2)[C@H](O)[C@@H](O)[C@@H]1O	Cmax [2]: 50 ng/mL; fold change (FC) (Rattus norvegicus [3]): 100; fold change (FC) (Rattus norvegicus [4]): 1.4; Activity (Mus musculus): 72.8%; Tmax [5]: 19.8 min; half-life [6]: 51.6 min; bioavailability [7]: 7.7%; fold change (FC) (Rattus norvegicus [8]): 100
> 10	CC(C)(c1ccc(Cl)cc1)c1nnc(Cc2cc(C3O[C@H](CO)[C@@H](O)[C@H](O)[C@H]3O)ccc2Cl)s1 (some centres not stated)	–
3.28	Cn1nc(-c2nnc(Cc3cc([C@@H]4O[C@H](CO)[C@@H](O)[C@H](O)[C@H]4O)ccc3Cl)s2)c2ccccc21	–
> 10	Cc1noc(C)c1-c1nnc(Cc2cc([C@@H]3O[C@H](CO)[C@@H](O)[C@H](O)[C@H]3O)ccc2Cl)s1	–
> 10	CC(C)(C)c1nnc(Cc2cccc(C3O[C@H](CO)[C@@H](O)[C@H](O)[C@H]3O)c2)s1 (some centres not stated)	–
0.0726	OC[C@H]1O[C@@H](c2ccc(Cl)c(Cc3nnc(-c4csc(-c5ccncc5)n4)s3)c2)[C@H](O)[C@@H](O)[C@@H]1O	–
> 10	CCc1noc(C)c1-c1nnc(Cc2cc([C@@H]3O[C@H](CO)[C@@H](O)[C@H](O)[C@H]3O)ccc2Cl)s1	–
